Results as given in ChEMBL document CHEMBL1153830, “Treatment of a clinically relevant plant-pathogenic fungus with an agricultural azole causes cross-resistance to medical azoles and potentiates caspofungin efficacy” (2007).
Calls of active or inactive are those of the source.

Columns and labels:
[1] = test system: Colletotrichum graminicola; assay: Fungicidal activity against tebuconazole-adapted wild type Colletotrichum graminicola CgM2 assessed as metabolically inactive hyphae at 0.025 ug/ml after 3 days by FUN1 staining-based fluorescence microscopy; format: functional, organism-based
Outline: (§1)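 Mycelia were grown 3 days in liquid complete medium with drug at 0–5 μg/ml. Staining used 50 μM FUN-1 in 2% glucose and 10 mM HEPES (pH 7.2), 1 h at 27°C. Viability was scored by epifluorescence microscopy with a GFP-LP filter. Negative controls were killed with 70% ethanol for 30 min before staining.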

[2] = test system: Colletotrichum graminicola; assay: Fungicidal activity against tebuconazole-adapted wild type Colletotrichum graminicola CgM2 assessed as cell wall rigidity deffect-related increase in apical cell diameter at 0.025 ug/ml after 3 days by differential interference contrast microscopy; format: functional, organism-based
Outline: (§2)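 Mycelia were grown 3 days in liquid complete medium with caspofungin at 0–5 μg/ml. Cell wall rigidity and hyphal swelling were judged by Nomarski (DIC) light microscopy.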

[3] = test system: Colletotrichum graminicola; assay: Fungicidal activity against tebuconazole-adapted wild type Colletotrichum graminicola CgM2 assessed as cell death at 0.25 ug/ml after 3 days by FUN1 staining-based fluorescence microscopy; format: functional, organism-based; outline: as §1
[4] = test system: Colletotrichum graminicola; assay: Fungicidal activity against tebuconazole-adapted wild type Colletotrichum graminicola CgM2 assessed as cell wall rigidity deffect-related cell wall swelling at 0.25 ug/ml after 3 days by differential interference contrast microscopy; format: functional, organism-based; outline: as §2
[5] = test system: Colletotrichum graminicola; assay: Fungicidal activity against tebuconazole-adapted wild type Colletotrichum graminicola CgM2 assessed as increase in metabolically inactive hyphal count at 2.5 ug/ml after 3 days by FUN1 staining-based fluorescence microscopy; format: functional, organism-based; outline: as §1
[6] = test system: Colletotrichum graminicola; assay: Fungicidal activity against tebuconazole-adapted wild type Colletotrichum graminicola CgM2 assessed as deffects in cell wall rigidity at 2.5 ug/ml after 3 days by differential interference contrast microscopy; format: functional, organism-based; outline: as §2
[7] = test system: Colletotrichum graminicola; assay: Fungicidal activity against tebuconazole-nonadapted wild type Colletotrichum graminicola CgM2 infected in excised human skin assessed as inhibition of invasive colonized hyphal growth at epidermis at ED50 after 4 days by Uvitex-2B staining-based fluorescence microscopy; format: functional, organism-based
Outline: (§3)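 Excised human skin from reduction mammoplasty, all pieces from one donor, cut to 20 mm discs. Each disc got 15–20 prick wounds and 100 μl of 10^6 conidia/ml. Discs sat in a Franz diffusion cell at 32°C over isotonic NaCl for up to 4 days. Drug was applied at ED50, ED90 or 2× ED90, three pieces per condition. Biopsies were cryosectioned and Uvitex 2B-stained; hyphal area per section was measured by fluorescence.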

[8] = test system: Colletotrichum graminicola; assay: Fungicidal activity against tebuconazole-nonadapted wild type Colletotrichum graminicola CgM2 infected in excised human skin assessed as inhibition of invasive colonized hyphal growth at epidermis at ED90 after 4 days by Uvitex-2B staining-based fluorescence microscopy; format: functional, organism-based; outline: as §3
[9] = test system: Colletotrichum graminicola; assay: Fungicidal activity against tebuconazole-nonadapted wild type Colletotrichum graminicola CgM2 assessed as inhibition of radial growth rate at 23 degC in darkness; format: functional
Outline: (§4)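 Radial growth on solid complete medium, 23°C, darkness. Colony diameters were read at 3 and 6 days after inoculation and compared with drug-free control plates. Azoles and picoxystrobin were dissolved in 12% (wt/vol) Cremophor EL and tested at 0–2.5 μg/ml. Caspofungin, amphotericin B and nystatin were dissolved in water and tested from 0.00025 μg/ml; caspofungin plates used sucrose (10 mg/ml) in place of glucose.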

[10] = test system: Colletotrichum graminicola; assay: Fungicidal activity against tebuconazole-adapted wild type Colletotrichum graminicola CgM2 assessed as inhibition of radial growth rate at 23 degC in darkness; format: functional; outline: as §4
[11] = test system: Colletotrichum graminicola; assay: Fungicidal activity against tebuconazole-nonadapted wild type Colletotrichum graminicola CgM2 assessed as metabolically inactive hyphae at 0.025 ug/ml after 3 days by FUN1 staining-based fluorescence microscopy; format: functional, organism-based; outline: as §1
[12] = test system: Colletotrichum graminicola; assay: Fungicidal activity against tebuconazole-nonadapted wild type Colletotrichum graminicola CgM2 assessed as deffects in cell wall rigidity at 0.025 ug/ml after 3 days by differential interference contrast microscopy; format: functional, organism-based; outline: as §2
[13] = test system: Colletotrichum graminicola; assay: Fungicidal activity against tebuconazole-nonadapted wild type Colletotrichum graminicola CgM2 assessed as metabolically inactive hyphae at 0.25 ug/ml after 3 days by FUN1 staining-based fluorescence microscopy; format: functional, organism-based; outline: as §1
[14] = test system: Colletotrichum graminicola; assay: Fungicidal activity against tebuconazole-nonadapted wild type Colletotrichum graminicola CgM2 assessed as deffects in cell wall rigidity at 0.25 ug/ml after 3 days by differential interference contrast microscopy; format: functional, organism-based; outline: as §2
[15] = test system: Colletotrichum graminicola; assay: Fungicidal activity against tebuconazole-nonadapted wild type Colletotrichum graminicola CgM2 assessed as deffects in cell wall rigidity at hyphal apex at 0.25 ug/ml after 3 days by differential interference contrast microscopy; format: functional, organism-based; outline: as §2
[16] = test system: Colletotrichum graminicola; assay: Fungicidal activity against tebuconazole-nonadapted wild type Colletotrichum graminicola CgM2 assessed as cell death at 2.5 ug/ml after 3 days by FUN1 staining-based fluorescence microscopy; format: functional, organism-based; outline: as §1
[17] = test system: Colletotrichum graminicola; assay: Fungicidal activity against tebuconazole-nonadapted wild type Colletotrichum graminicola CgM2 assessed as deffects in cell wall rigidity at 2.5 ug/ml after 3 days by differential interference contrast microscopy; format: functional, organism-based; outline: as §2
[18] = test system: Colletotrichum graminicola; assay: Fungicidal activity against tebuconazole-nonadapted wild type Colletotrichum graminicola CgM2 infected in excised human skin assessed as inhibition of invasive colonized hyphal growth at epidermis at twofold ED90 after 4 days by Uvitex-2B staining-based fluorescence microscopy; format: functional, organism-based; outline: as §3
[19] = test system: Colletotrichum graminicola; assay: Fungicidal activity against tebuconazole-nonadapted wild type Colletotrichum graminicola CgM2 infected in excised human skin assessed as inhibition of invasive colonized hyphal growth at dermis at ED50 after 4 days by Uvitex-2B staining-based fluorescence microscopy; format: functional, organism-based; outline: as §3
[20] = test system: Colletotrichum graminicola; assay: Fungicidal activity against tebuconazole-nonadapted wild type Colletotrichum graminicola CgM2 infected in excised human skin assessed as inhibition of invasive colonized hyphal growth at dermis at ED90 after 4 days by Uvitex-2B staining-based fluorescence microscopy; format: functional, organism-based; outline: as §3
[21] = test system: Colletotrichum graminicola; assay: Fungicidal activity against tebuconazole-adapted wild type Colletotrichum graminicola CgM2 infected in excised human skin assessed as inhibition of invasive colonized hyphal growth at epidermis at ED90 after 4 days by Uvitex-2B staining-based fluorescence microscopy; format: functional, organism-based; outline: as §3
[22] = test system: Colletotrichum graminicola; assay: Fungicidal activity against tebuconazole-adapted wild type Colletotrichum graminicola CgM2 infected in excised human skin assessed as inhibition of invasive colonized hyphal growth at dermis at ED90 after 4 days by Uvitex-2B staining-based fluorescence microscopy; format: functional, organism-based; outline: as §3
[23] = test system: Colletotrichum graminicola; assay: Fungicidal activity against tebuconazole-adapted wild type Colletotrichum graminicola CgM2 infected in excised human skin assessed as inhibition of invasive colonized hyphal growth at hypodermis at ED90 after 4 days by Uvitex-2B staining-based fluorescence microscopy; format: functional, organism-based; outline: as §3
[24] = Colletotrichum graminicola, CgM2, read-out: ED50 (the source's name)

CC[C@H](C)C[C@H](C)CCCCCCCCC(=O)N[C@H]1C[C@@H](O)[C@@H](NCCN)NC(=O)[C@@H]2[C@@H](O)CCN2C(=O)[C@H]([C@H](O)CCN)NC(=O)[C@H]([C@H](O)[C@@H](O)c2ccc(O)cc2)NC(=O)[C@@H]2C[C@@H](O)CN2C(=O)[C@H]([C@@H](C)O)NC1=O [CASPOFUNGIN]
0.032 µg/mL: EC50 [9, 24]
6 ng/mL: EC50 [10, 24]
1.281 µg/mL: ED90 [9]
active: Activity [1] | Activity [2] | Activity [3] | Activity [4] | Activity [5] | Activity [13] | Activity [14] | Activity [15] | Activity [16] | Activity [17] | Activity [21] | Activity [22] | Activity [23]
0.77 µg/mL: ED90 [10]
inactive: Activity [6] | Activity [7] | Activity [8] | Activity [11] | Activity [12] | Activity [18] | Activity [19] | Activity [20]
